According to ChEMBL document CHEMBL1833940, “Discovery of 3-(2,6-dichloro-3,5-dimethoxy-phenyl)-1-{6-[4-(4-ethyl-piperazin-1-yl)-phenylamino]-pyrimidin-4-yl}-1-methyl-urea (NVP-BGJ398), a potent and selective inhibitor of the fibroblast growth factor receptor family of receptor tyrosine kinase” (J Med Chem, 2011):
Activity calls are given as the source filed them. The rule behind the calls is not given here.

Experiments:
Tumour [1] = assay: Drug uptake in tumor of nude rowett rat bearing human RT112 cells at 4.25 mg/kg, po administered as a single dose after 7 hrs by LC-MS/MS analysis; assay type: ADME, organism-based, Neoplasm, RT-112; parameters: dose 4.25 mg/kg, route oral; conditions: in vivo
Outline: (§1)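 Nude Rowett rats bearing subcutaneous RT112 tumors (n = 4) received a single gavage of monophosphate salt at 4.25 or 8.51 mg/kg free base in acetate buffer pH 4.6/PEG300. Tumors were collected at intervals after dosing, frozen and homogenized in an equal volume of ice-cold PBS. Compound levels were measured by LC-MS/MS (LOQ 3 ng/mL).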

Rattus norvegicus [2] = assay: Inhibition of FGFR autophosphorylation in RT112 tumor bearing nude rowett rat assessed as decrease in pFRS2 concentration at 8.51 mg/kg, po administered as a single dose after 16 hrs by Western blot analysis; assay type: functional, organism-based; parameters: dose 8.51 mg/kg
Outline: (§2)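 RT112 subcutaneous xenografts in female nude Rowett rats (n = 4). Single oral gavage of the monophosphate salt at 4.25 or 8.51 mg/kg (free base equivalents) in acetic acid–acetate buffer pH 4.6/PEG300 (1:1). Tumors were collected at time points up to 24 h, frozen, homogenized and lysed. Western blots probed pFRS2(Tyr196) and pMAPK, with total FRS2, total MAPK or β-tubulin as loading controls.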

[3] = target: Mitogen-activated protein kinase 12 (Homo sapiens, UniProt P53778); assay: Inhibition of recombinant p38-gamma
Outline: (§3)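 Purified recombinant kinases under optimized conditions with peptide substrates. ATP was set at each kinase's Km. Phosphorylation was read by microfluidic mobility-shift separation of substrate and product; IC50 determined.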

[4] = target: Tyrosine-protein kinase Lck (Homo sapiens, UniProt P06239); assay: Inhibition of recombinant LCK kinase
Outline: (§4)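 Purified recombinant kinases under optimized conditions, with peptide substrates and ATP at each kinase's Km. Phosphorylation was read out by microfluidic mobility shift, and IC50 values were obtained.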

Rattus norvegicus [5] = assay: Dose normalized AUC in Wistar rat at 5 mg/kg, iv by LC-MS/MS analysis; assay type: ADME, organism-based; parameters: dose 5 mg/kg, route intravenous; conditions: in vivo
Outline: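 Female Wistar rats received either an iv femoral-vein dose of 5 mg/kg in NMP/PEG200 (1:9) or an oral dose of monophosphate salt at 10 mg/kg (free base) in acetate buffer pH 4.6/PEG300. Plasma was sampled by sublingual bleeding at 0.083–24 h (n = 4 staggered, or n = 3–4 serial). Plasma levels were measured by LC-MS/MS (LOQ 10 ng/mL).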

[6] = target: Phosphatidylinositol 4,5-bisphosphate 3-kinase catalytic subunit alpha isoform (Homo sapiens, UniProt P42336); assay: Inhibition of recombinant PI3Kalpha
[7] = target: Serine/threonine-protein kinase mTOR (Homo sapiens, UniProt P42345); assay: Inhibition of recombinant mTOR by luminescent kinase assay
[8] = target: Cyclin-dependent kinase 1 (Homo sapiens, UniProt P06493); assay: Inhibition of recombinant CDK1; outline: as §3
Rattus norvegicus [9] = assay: Inhibition of FGFR autophosphorylation in RT112 tumour bearing nude Rowett rat assessed as decrease in pMAPK concentration at 4.25 mg/kg, po administered as a single dose by Western blot analysis; assay type: functional, organism-based; parameters: dose 4.25 mg/kg; outline: as §2
[10] = target: Tyrosine-protein kinase CSK (Homo sapiens, UniProt P41240); assay: Inhibition of recombinant CSK; outline: as §4
Tyrosine-protein kinase CSK, sequence (P41240 whole entry): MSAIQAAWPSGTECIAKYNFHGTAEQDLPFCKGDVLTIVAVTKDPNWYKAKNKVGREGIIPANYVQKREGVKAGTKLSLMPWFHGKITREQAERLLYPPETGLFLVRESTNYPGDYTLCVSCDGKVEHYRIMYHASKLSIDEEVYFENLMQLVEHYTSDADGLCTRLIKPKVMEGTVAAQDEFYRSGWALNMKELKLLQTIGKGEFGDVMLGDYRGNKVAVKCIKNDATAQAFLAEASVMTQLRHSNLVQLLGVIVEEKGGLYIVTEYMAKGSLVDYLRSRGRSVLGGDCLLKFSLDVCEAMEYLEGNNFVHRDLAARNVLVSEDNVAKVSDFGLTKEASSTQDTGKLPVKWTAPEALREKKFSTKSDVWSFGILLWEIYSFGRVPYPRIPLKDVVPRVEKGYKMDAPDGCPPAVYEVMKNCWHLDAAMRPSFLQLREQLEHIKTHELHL

[11] = Oral bioavailability RT112/luc1 cells implanted athymic nude mouse; assay type: ADME, organism-based; conditions: in vivo
Outline: (§5)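 Female athymic nude mice carrying subcutaneous RT112/luc1 tumors (ca. 300–400 mm3). Dosing was 5 mg/kg iv by tail vein in NMP/PEG200 (1:9) or 20 mg/kg by oral gavage as a suspension in PEG300/D5W (2:1). Groups (n = 4) were sacrificed from 0.083 to 24 h. Plasma and tumor were measured by LC-MS/MS (LOQ 5 ng/mL, 10 ng/g). Noncompartmental analysis used the linear trapezoidal AUC; F was calculated from dose-normalized AUC.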

[12] = Volume of distribution at steady state in RT112/luc1 cells implanted athymic nude mouse at 5 mg/kg, iv by LC/MS/MS; assay type: ADME, organism-based; parameters: dose 5 mg/kg, route intravenous; conditions: in vivo, read-out: Vdss; outline: as §5
[13] = target: Mitogen-activated protein kinase 1 (Homo sapiens, UniProt P28482); assay: Inhibition of recombinant ERK2; outline: as §3
[14] = Inhibition of recombinant S6K
Outline: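 Purified recombinant kinases with peptide substrates and ATP at each kinase's Km. Read-out was microfluidic mobility shift.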

[15] = target: ALK tyrosine kinase receptor (Homo sapiens, UniProt Q9UM73); assay: Inhibition of recombinant ALK; outline: as §4
[16] = target: Phosphatidylinositol 3-kinase catalytic subunit type 3 (Homo sapiens, UniProt Q8NEB9); assay: Inhibition of recombinant VPS34 by luminescent kinase assay
Phosphatidylinositol 3-kinase catalytic subunit type 3, sequence (Q8NEB9 whole entry): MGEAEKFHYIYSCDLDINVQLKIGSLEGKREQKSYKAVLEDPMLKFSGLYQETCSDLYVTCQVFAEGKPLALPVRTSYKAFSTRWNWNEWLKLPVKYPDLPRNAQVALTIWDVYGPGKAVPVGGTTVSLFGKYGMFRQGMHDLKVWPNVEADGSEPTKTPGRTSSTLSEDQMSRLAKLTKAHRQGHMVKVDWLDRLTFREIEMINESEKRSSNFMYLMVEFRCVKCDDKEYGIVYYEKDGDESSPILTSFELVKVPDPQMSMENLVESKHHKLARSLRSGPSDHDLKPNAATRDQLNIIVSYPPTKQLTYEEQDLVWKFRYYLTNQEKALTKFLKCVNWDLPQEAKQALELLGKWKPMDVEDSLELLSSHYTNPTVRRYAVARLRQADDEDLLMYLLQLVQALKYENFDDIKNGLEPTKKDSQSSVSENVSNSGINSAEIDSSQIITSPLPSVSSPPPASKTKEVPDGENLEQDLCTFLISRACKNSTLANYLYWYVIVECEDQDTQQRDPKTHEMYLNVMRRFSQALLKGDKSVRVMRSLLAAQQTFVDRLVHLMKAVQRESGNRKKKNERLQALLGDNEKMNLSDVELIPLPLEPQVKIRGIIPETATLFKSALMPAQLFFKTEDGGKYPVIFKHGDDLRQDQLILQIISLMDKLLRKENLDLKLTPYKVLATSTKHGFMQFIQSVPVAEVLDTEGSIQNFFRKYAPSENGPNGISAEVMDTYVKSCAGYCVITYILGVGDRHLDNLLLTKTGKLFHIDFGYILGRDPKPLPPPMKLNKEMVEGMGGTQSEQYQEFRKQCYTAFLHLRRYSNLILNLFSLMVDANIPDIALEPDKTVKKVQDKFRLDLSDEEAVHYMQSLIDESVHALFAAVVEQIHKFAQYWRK

RT-4 = assay: Antiproliferative activity against human RT4 cells overexpressing wild type FGFR3 after 72 hrs; assay type: functional, cell-based; conditions: RT-4, 72 h
Outline: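 Bladder cancer lines from ATCC or DSMZ were seeded in 96-well plates (RT4, RT112 at 8500 cells/well; others at 5000 cells/well) in growth medium. Compound dilutions or DMSO were added 24 h later and incubated 72 h. Cells were fixed with glutaraldehyde, stained with 0.05% methylene blue and eluted with 3% HCl, then OD650 nm was read.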

[17] = target: Interleukin-1 receptor-associated kinase 4 (Homo sapiens, UniProt Q9NWZ3); assay: Inhibition of recombinant IRAK4; outline: as §3
Interleukin-1 receptor-associated kinase 4, sequence (Q9NWZ3 whole entry): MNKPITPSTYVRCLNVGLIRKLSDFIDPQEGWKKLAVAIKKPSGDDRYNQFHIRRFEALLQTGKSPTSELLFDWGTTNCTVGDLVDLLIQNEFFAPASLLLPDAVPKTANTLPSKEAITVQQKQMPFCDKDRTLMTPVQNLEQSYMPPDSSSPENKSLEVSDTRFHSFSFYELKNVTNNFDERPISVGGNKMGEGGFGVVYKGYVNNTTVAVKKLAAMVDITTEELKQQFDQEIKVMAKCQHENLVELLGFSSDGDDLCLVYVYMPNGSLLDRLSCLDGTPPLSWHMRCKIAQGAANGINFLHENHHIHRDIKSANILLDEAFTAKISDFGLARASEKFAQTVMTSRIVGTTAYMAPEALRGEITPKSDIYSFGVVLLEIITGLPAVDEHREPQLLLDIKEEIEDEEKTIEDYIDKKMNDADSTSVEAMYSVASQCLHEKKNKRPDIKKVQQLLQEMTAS

Tumour [18] = assay: Drug uptake in tumour of nude Rowett rat bearing human RT112 cells at 8.51 mg/kg, po administered as a single dose after 24 hrs by LC-MS/MS analysis; assay type: ADME, organism-based, Neoplasm, RT-112; parameters: dose 8.51 mg/kg, route oral; conditions: in vivo; outline: as §1
[19] = target: Phosphatidylinositol 4,5-bisphosphate 3-kinase catalytic subunit beta isoform (Homo sapiens, UniProt P42338); assay: Inhibition of recombinant PI3Kbeta by luminescent kinase assay
Phosphatidylinositol 4,5-bisphosphate 3-kinase catalytic subunit beta isoform, sequence (P42338 whole entry, canonical isoform): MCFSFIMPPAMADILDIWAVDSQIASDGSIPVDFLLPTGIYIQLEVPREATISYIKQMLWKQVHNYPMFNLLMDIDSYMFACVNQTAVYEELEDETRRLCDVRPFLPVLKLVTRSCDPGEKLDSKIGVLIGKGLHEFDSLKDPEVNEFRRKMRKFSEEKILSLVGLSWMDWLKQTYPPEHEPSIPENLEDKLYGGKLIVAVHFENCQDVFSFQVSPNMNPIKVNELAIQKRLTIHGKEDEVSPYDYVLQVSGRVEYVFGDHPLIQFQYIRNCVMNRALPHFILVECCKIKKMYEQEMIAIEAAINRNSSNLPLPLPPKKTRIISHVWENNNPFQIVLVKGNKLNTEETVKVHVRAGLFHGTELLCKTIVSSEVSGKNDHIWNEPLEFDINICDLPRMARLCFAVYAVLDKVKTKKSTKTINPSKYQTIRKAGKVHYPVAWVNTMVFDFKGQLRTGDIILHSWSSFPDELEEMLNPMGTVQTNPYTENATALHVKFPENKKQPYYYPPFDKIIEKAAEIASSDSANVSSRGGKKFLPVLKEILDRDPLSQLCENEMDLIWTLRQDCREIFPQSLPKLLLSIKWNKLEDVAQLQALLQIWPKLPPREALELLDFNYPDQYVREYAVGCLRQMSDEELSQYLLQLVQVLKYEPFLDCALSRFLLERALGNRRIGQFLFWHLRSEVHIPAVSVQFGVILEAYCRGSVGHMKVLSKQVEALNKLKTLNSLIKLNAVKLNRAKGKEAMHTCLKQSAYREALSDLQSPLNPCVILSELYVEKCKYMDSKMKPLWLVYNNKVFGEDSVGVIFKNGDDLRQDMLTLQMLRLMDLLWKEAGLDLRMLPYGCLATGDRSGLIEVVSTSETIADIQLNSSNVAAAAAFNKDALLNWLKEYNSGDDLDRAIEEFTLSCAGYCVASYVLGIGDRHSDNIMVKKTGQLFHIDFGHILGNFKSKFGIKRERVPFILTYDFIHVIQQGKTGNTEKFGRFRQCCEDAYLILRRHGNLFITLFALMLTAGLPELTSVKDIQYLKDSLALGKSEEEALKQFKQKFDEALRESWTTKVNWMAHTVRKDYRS

[20] = target: Tyrosine-protein kinase receptor UFO (Homo sapiens, UniProt P30530); assay: Inhibition of recombinant AXL; outline: as §4
Tyrosine-protein kinase receptor UFO, sequence (P30530 whole entry): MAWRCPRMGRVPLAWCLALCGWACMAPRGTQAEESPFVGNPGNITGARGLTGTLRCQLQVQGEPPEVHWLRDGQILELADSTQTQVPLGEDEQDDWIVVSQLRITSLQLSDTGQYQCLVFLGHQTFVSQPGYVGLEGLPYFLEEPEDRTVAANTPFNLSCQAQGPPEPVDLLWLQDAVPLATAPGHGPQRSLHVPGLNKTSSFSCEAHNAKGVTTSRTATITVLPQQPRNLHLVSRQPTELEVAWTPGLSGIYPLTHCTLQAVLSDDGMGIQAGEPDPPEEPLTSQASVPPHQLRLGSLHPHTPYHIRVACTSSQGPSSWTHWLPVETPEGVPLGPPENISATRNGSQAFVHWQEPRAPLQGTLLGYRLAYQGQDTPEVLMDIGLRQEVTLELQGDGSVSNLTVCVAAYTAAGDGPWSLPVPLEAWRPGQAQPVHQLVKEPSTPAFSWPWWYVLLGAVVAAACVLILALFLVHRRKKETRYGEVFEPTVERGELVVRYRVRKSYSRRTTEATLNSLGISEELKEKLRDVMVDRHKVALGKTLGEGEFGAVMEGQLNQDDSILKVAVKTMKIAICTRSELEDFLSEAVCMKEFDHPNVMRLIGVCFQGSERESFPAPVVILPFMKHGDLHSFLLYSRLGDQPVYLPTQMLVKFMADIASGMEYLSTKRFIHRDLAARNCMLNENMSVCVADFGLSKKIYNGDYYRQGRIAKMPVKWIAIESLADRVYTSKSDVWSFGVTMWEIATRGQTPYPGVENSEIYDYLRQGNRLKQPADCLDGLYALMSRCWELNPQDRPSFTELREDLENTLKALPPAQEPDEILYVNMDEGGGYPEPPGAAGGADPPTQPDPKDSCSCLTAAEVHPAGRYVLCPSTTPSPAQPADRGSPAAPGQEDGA

[21] = target: Mitogen-activated protein kinase 14 (Homo sapiens, UniProt Q16539); assay: Inhibition of recombinant p38alpha; outline: as §3
Tumour [22] = assay: Drug uptake in tumour of nude Rowett rat bearing human RT112 cells at 8.51 mg/kg, po administered as a single dose after 7 hrs by LC-MS/MS analysis; assay type: ADME, organism-based, Neoplasm, RT-112; parameters: dose 8.51 mg/kg, route oral; conditions: in vivo; outline: as §1
Rattus norvegicus [23] = assay: Inhibition of FGFR autophosphorylation in RT112 tumour bearing po dosed nude Rowett rat assessed as decrease in pFRS2 concentration administered as a single dose by Western blot analysis; assay type: functional, organism-based; outline: as §2
Rattus norvegicus [24] = assay: Inhibition of FGFR autophosphorylation in RT112 tumor bearing nude rowett rat assessed as decrease in pMAPK concentration at 4.25 to 8.51 mg/kg, po administered as a single dose after 24 hrs by Western blot analysis; assay type: functional, organism-based; outline: as §2
[25] = target: Cyclin-dependent kinase 2 (Homo sapiens, UniProt P24941); assay: Inhibition of recombinant CDK2; outline: as §4
Insulin receptor = Insulin receptor (Homo sapiens, UniProt P06213); assay: Inhibition of recombinant INSR; outline: as §4
[26] = Oral bioavailability in Wistar rat at 10 mg/kg; assay type: ADME, organism-based; conditions: in vivo
Outline: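 Female Wistar rats received 5 mg/kg iv into the femoral vein in NMP/PEG200 (1:9), or the monophosphate salt orally at 10 mg/kg (free base) in acetate buffer pH 4.6/PEG300. Serial sublingual plasma samples were taken from 0.083 to 24 h.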

Focal adhesion kinase 1 = Focal adhesion kinase 1 (Homo sapiens, UniProt Q05397); assay: Inhibition of recombinant FAK; outline: as §3
Focal adhesion kinase 1, sequence (Q05397 whole entry): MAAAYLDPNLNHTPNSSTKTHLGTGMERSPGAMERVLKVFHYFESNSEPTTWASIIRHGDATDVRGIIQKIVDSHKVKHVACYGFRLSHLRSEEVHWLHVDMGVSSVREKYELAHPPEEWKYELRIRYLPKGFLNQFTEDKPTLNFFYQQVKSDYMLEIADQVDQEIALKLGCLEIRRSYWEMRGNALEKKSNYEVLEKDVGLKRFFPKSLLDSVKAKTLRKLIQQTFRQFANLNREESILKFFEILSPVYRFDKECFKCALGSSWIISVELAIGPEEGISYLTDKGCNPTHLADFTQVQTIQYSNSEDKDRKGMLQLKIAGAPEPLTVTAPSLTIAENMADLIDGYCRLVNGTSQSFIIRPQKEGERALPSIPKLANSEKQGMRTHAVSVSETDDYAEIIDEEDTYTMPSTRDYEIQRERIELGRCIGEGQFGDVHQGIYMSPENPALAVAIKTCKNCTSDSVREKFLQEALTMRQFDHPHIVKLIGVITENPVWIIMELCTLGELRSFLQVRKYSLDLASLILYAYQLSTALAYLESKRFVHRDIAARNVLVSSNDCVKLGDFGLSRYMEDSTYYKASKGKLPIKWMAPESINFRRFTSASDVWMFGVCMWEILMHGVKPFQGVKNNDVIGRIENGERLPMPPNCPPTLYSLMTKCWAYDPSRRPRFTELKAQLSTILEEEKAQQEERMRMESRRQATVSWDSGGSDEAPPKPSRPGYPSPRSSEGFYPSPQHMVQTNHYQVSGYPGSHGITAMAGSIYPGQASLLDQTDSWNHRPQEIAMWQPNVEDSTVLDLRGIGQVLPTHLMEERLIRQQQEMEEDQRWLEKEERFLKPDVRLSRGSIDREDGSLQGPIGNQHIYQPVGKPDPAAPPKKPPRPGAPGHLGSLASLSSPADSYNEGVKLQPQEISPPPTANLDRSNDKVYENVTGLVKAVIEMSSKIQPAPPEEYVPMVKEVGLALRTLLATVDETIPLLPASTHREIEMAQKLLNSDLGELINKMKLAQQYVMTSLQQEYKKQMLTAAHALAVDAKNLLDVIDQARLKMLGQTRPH

For `CCN1CCN(c2ccc(Nc3cc(N(C)C(=O)Nc4c(Cl)c(OC)cc(OC)c4Cl)ncn3)cc2)CC1.O=P(O)(O)O` [INFIGRATINIB PHOSPHATE], the Drug uptake (Tumour [1]) was 0.65 nmol/g, the inhibition (Rattus norvegicus [2]) was “Active” and the IC50 [3] was greater than 10 µM. It also gave an IC50 [4] of 2.5 µM, an AUC/dose (Rattus norvegicus [5]) of 0.49 µM·h and an IC50 [6] greater than 9 µM. For the same compound, the IC50 [7] was greater than 10 µM, the IC50 [8] was greater than 10 µM and the inhibition (Rattus norvegicus [9]) was “Active”. It also gave an IC50 [10] greater than 10 µM, a bioavailability [11] of 32% and a Vd [12] of 26 L/kg. For the same compound, the IC50 [13] was greater than 10 µM, the IC50 [14] was greater than 10 µM and the IC50 [15] was greater than 10 µM. For the same compound, the IC50 [16] was greater than 10 µM, the IC50 (RT-4) was 0.03 µM and the IC50 [17] was greater than 10 µM. The Drug uptake (Tumour [18]) was 0.32 nmol/g, the IC50 [19] was greater than 9 µM and the IC50 [20] was greater than 10 µM. For the same compound, the IC50 [21] was greater than 10 µM, the Drug uptake (Tumour [22]) was 1.52 nmol/g and the Activity (Rattus norvegicus [23]) was “Dose-dependent effect”. For the same compound, the inhibition (Rattus norvegicus [24]) was “inactive”, the IC50 [25] was greater than 10 µM and the IC50 (Insulin receptor) was greater than 10 µM. It also gave a bioavailability [26] of 51% and an IC50 (Focal adhesion kinase 1) greater than 10 µM.
